Results taken from ChEMBL document CHEMBL5107978, “Identification of ligand linkage vectors for the development of p300/CBP degraders” (RSC Med Chem, 2022).
Activity calls are given as the source filed them. No cut-off for these calls is given here.

Assays:
MM1.S = test: Antiproliferative activity against human MM1.S cells assessed as reduction in cell proliferation incubated for 72 hrs by MTS assay; format: functional, cell-based
Procedure, shortened: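 MM1.S cells seeded at 2 × 10^5 cells/well, exposed 72 h in triplicate across 12.5–500 nM. Proliferation read by MTS dye absorbance. EC50 fitted with an [inhibitor] vs. normalized response model; uncertainty given as standard error.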

[1] = molecular target: T1, CREB-binding protein/Histone acetyltransferase p300 (Homo sapiens) (UniProt Q09472+Q92793); test: Binding affinity to p300/CBP in human OPM-2 cell lysate assessed as p300 pull down and measured after 12 hrs by pulldown-based Western blot analysis; format: subcellular
T1 sequence (Q09472 whole entry, looked up): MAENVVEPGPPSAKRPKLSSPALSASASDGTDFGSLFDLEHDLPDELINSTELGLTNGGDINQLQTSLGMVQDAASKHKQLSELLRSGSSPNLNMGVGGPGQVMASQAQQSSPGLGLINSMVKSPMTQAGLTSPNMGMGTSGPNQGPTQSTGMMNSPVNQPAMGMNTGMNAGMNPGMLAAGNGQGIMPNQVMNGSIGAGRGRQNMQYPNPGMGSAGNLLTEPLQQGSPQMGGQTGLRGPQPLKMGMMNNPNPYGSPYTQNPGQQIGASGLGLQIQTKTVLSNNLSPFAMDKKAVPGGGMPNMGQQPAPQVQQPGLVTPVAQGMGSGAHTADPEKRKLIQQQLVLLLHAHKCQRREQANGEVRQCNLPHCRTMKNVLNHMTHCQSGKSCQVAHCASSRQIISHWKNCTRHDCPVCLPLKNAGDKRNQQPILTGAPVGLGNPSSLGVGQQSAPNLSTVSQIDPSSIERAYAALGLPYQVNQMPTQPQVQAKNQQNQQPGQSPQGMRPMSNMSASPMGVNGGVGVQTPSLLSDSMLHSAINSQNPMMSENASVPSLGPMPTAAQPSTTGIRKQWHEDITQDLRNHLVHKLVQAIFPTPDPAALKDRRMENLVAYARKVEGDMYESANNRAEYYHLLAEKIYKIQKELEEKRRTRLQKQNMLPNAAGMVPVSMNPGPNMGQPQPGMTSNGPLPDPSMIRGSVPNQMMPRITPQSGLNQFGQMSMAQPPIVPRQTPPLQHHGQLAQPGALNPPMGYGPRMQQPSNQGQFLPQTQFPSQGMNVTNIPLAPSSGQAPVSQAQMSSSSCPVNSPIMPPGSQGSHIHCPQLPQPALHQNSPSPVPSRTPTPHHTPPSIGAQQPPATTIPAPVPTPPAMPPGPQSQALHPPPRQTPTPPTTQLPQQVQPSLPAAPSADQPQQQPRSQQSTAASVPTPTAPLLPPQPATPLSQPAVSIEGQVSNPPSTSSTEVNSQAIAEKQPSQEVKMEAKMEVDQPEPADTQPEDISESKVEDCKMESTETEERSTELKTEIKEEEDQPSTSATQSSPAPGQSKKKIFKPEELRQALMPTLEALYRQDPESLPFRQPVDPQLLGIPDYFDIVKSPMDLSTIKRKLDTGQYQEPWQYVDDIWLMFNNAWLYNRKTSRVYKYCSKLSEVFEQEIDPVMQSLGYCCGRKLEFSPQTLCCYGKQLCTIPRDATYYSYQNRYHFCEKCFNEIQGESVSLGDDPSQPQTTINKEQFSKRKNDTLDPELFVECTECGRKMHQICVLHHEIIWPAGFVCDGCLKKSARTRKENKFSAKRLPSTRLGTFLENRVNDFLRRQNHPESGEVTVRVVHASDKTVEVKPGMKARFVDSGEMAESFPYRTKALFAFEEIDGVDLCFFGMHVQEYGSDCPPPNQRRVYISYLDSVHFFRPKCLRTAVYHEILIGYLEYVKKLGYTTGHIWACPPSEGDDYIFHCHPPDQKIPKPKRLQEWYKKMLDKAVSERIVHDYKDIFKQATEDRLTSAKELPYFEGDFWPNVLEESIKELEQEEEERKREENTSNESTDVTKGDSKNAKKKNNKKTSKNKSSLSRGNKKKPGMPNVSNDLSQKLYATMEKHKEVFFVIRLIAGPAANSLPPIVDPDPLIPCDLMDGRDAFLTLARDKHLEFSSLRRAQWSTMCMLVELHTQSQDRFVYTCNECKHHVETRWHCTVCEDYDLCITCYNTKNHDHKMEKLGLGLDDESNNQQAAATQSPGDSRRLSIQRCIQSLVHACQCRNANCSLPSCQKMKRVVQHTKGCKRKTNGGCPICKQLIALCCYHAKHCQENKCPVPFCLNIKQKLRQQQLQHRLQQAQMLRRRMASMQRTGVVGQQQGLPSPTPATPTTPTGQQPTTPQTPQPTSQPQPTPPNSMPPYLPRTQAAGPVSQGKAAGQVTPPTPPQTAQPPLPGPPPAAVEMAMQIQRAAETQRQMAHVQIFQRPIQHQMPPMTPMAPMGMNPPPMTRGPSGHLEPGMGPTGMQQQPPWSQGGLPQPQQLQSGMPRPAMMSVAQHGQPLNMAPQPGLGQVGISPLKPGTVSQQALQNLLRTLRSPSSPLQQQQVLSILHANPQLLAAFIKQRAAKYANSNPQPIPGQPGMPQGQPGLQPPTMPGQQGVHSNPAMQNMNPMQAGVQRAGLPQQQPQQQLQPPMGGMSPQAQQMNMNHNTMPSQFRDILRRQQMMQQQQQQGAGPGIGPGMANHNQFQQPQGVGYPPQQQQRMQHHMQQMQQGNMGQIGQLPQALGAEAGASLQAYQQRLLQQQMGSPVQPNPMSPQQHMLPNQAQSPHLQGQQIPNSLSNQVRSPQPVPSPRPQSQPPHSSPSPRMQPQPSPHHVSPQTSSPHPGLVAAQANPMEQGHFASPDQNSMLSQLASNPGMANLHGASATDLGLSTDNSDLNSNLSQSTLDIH
T1 sequence (Q92793 whole entry, looked up): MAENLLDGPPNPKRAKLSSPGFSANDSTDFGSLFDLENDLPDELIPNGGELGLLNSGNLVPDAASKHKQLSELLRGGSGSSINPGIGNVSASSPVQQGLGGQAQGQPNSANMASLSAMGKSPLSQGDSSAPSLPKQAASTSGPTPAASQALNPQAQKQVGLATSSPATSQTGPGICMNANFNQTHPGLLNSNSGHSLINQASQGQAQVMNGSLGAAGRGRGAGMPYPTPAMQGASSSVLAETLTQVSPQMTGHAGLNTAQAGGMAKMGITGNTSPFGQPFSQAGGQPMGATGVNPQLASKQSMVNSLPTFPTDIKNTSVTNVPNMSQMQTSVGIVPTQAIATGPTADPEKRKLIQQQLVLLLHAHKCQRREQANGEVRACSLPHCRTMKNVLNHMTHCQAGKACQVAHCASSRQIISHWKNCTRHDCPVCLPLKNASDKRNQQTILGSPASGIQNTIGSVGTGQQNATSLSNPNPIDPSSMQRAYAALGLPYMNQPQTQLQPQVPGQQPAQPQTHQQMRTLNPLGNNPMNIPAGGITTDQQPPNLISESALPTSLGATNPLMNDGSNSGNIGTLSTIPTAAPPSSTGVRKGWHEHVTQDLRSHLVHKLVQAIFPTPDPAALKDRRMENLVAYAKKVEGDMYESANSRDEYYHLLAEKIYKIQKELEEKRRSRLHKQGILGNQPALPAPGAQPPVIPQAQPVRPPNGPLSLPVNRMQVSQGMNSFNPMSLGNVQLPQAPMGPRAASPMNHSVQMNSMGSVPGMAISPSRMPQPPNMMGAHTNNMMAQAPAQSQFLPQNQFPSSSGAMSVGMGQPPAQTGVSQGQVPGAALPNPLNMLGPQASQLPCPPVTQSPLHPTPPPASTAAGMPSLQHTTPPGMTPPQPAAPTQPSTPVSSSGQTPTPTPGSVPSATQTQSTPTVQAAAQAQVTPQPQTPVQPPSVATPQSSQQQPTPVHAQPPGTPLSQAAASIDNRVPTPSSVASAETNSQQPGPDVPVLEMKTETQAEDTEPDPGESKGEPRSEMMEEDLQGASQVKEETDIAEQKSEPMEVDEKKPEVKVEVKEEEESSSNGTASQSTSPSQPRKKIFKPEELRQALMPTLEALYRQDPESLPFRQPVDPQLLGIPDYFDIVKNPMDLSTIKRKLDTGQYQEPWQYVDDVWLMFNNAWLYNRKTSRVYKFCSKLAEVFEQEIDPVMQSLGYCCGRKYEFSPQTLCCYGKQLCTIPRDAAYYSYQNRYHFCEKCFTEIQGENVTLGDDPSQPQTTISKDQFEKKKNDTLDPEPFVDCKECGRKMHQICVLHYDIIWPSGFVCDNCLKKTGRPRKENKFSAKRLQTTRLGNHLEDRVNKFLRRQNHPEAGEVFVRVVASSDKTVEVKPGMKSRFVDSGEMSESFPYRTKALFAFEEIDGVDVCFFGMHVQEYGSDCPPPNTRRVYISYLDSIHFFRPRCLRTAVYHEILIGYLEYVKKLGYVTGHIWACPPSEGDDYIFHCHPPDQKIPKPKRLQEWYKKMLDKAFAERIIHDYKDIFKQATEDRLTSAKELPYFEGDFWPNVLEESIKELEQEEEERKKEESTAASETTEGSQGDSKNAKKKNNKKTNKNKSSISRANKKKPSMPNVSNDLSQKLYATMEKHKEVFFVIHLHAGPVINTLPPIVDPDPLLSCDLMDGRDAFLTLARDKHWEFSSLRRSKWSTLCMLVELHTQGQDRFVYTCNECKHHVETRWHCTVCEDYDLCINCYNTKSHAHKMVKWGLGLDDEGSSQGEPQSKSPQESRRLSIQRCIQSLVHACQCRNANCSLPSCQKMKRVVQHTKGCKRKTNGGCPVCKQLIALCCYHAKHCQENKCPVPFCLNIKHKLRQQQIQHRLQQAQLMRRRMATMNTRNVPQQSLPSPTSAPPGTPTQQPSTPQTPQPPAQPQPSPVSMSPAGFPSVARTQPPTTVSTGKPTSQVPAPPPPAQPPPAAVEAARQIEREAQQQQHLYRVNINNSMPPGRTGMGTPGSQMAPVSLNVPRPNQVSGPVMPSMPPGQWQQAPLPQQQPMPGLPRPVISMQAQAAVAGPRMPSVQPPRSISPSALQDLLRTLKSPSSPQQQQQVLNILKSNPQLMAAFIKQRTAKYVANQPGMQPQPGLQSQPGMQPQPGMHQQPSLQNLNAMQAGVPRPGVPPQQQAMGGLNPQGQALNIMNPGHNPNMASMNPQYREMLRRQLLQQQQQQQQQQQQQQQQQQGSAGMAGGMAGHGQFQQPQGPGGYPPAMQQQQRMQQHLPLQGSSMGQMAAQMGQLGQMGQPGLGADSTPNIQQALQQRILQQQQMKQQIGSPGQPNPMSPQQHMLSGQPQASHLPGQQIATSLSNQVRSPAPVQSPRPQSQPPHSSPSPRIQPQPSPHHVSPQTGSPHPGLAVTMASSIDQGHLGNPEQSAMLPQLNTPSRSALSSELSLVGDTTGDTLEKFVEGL
Procedure, shortened: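 Biotinylated ligands coupled to streptavidin magnetic beads for 3 h at room temperature in 50 mM Tris pH 7.5, 300 mM NaCl, 0.05% NP40. Beads then incubated with OPM2 cell lysate overnight at 4°C, washed in binding buffer, boiled off in SDS loading buffer. Bound p300 detected by SDS-PAGE and anti-p300 immunoblot.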

[2] = molecular target: T1, CREB-binding protein/Histone acetyltransferase p300 (Homo sapiens); test: Protac activity at p300/CBP degradation in human MM1.S cells assessed as amount p300 remaining at 10 uM incubated for 24 hrs by pulldown-based Western blot analysis; format: cell-based
Procedure, shortened: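 MM1.S cells at 2 × 10^6 cells/well in RPMI 1640, pre-incubated 24 h at 37 °C, 5% CO2, then exposed 24 h at 1, 5 or 10 µM. RIPA lysates run on 3–8% tris-acetate SDS gels and probed for p300 and β-actin. Band intensity expressed relative to the lane's DMSO vehicle and β-actin loading control.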

| EC50 (MM1.S) | Activity [1] | Activity [2] | Compound |
| --- | --- | --- | --- |
| 139 nM | Active |  | CNC(=O)Nc1ccc2c(c1)CC[C@@]21OC(=O)N(CC(=O)N(Cc2ccc(F)cc2)[C@@H](C)C(F)(F)F)C1=O [A-485] |
|  |  | 18% | C[C@H](N(Cc1ccc(F)cc1)C(=O)CN1C(=O)O[C@@]2(CCc3cc(NC(=O)NCCOCCOCCOCCNc4cccc5c4C(=O)N(C4CCC(=O)NC4=O)C5=O)ccc32)C1=O)C(F)(F)F (stereo partly drawn) |
| 422 nM |  | 9% | C[C@H](N(Cc1ccc(F)cc1)C(=O)CN1C(=O)O[C@@]2(CCc3cc(NC(=O)NCCOCCOCCOCCOCCNc4cccc5c4C(=O)N(C4CCC(=O)NC4=O)C5=O)ccc32)C1=O)C(F)(F)F (stereo partly drawn) |
|  |  | 42% | C[C@H](N(Cc1ccc(F)cc1)C(=O)CN1C(=O)O[C@@]2(CCc3cc(NC(=O)NCCCCNc4cccc5c4C(=O)N(C4CCC(=O)NC4=O)C5=O)ccc32)C1=O)C(F)(F)F (stereo partly drawn) |
| 294 nM |  | 49% | C[C@H](N(Cc1ccc(F)cc1)C(=O)CN1C(=O)O[C@@]2(CCc3cc(NC(=O)NCCOCCOCCNc4cccc5c4C(=O)N(C4CCC(=O)NC4=O)C5=O)ccc32)C1=O)C(F)(F)F (stereo partly drawn) |
